SMILES strings stand for the structures.

This passage reports inhibition results from ChEMBL document CHEMBL1932943, “Montmorillonite K-10 mediated green synthesis of cyano pyridines: Their evaluation as potential inhibitors of PDE4” (Eur J Med Chem, 2012).

Chain of 3',5'-cyclic-AMP phosphodiesterase 4B (Homo sapiens) (Q07343 whole entry): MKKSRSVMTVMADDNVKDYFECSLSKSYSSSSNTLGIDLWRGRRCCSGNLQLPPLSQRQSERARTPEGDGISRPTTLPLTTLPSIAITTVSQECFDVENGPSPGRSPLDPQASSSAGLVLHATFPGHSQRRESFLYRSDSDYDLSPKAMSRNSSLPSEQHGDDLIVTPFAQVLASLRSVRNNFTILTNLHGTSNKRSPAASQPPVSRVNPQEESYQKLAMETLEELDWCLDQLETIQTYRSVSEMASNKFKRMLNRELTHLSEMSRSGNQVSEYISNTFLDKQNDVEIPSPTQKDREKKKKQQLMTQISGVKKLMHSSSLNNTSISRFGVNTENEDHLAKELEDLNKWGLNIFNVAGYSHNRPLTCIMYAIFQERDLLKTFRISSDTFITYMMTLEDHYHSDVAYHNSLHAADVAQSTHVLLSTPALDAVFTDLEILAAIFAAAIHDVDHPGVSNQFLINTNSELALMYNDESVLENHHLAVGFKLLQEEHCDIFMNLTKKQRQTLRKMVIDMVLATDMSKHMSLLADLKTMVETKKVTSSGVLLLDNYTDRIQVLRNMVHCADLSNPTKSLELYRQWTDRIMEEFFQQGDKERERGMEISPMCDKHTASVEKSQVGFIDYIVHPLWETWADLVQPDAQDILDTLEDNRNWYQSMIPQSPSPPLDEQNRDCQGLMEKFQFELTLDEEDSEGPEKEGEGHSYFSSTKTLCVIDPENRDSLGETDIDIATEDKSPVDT

The target of the test is 3',5'-cyclic-AMP phosphodiesterase 4B (Homo sapiens) (UniProt Q07343). Nature of the test: Inhibition of recombinant His-tagged PDE4B using cAMP as substrate at 30 uM preincubated for 15 mins before substrate addition measured after 1 hr by luminescence assay. The essentials:
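PDE4B cDNA expressed as His-tagged protein in baculovirus-infected Sf9 cells, Ni-NTA purified. 10 ng enzyme preincubated 15 min with compound or DMSO vehicle, then 1 h with 5 µM cAMP, using a PDElight HTS cAMP phosphodiesterase kit. Reaction stopped, detection reagent added for 10 min in the dark, luminescence read. % inhibition = (RLU vehicle − RLU inhibitor)/RLU vehicle × 100.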
For orientation: inhibition means the change of the read-out against control, counted positive when it falls. `CCOC(=O)c1c(C)nc(OCC)c(C#N)c1-c1ccc(F)cc1F`: the inhibition amounted to 20.4%.

With `COC(=O)c1c(C)nc(OC)c(C#N)c1-c1ccc(OC)cc1`, the inhibition is 64.1%.

Consider `CCOC(=O)c1c(C)nc(OCC)c(C#N)c1-c1ccc(Br)cc1`, for which the inhibition turned out to be 43.7%. Under `COC(=O)c1c(C)nc(OC)c(C#N)c1-c1ccccc1` stands 38.4%; under `CCOC(=O)c1c(C)nc(OCC)c(C#N)c1-c1ccc(F)cc1`, 42.3%. As for `COC(=O)c1c(C)nc(OC)c(C#N)c1-c1ccc(F)cc1`, the inhibition came out at 43.2%. In the case of `COC(=O)c1c(C)nc(OC)c(C#N)c1-c1ccc(C(F)(F)F)cc1` it was 23.5%; in that of `COC(=O)c1c(C)nc(OC)c(C#N)c1-c1c(F)cc(Br)cc1F`, 22.4%; in that of `COC(=O)c1c(C)nc(OC)c(C#N)c1-c1ccc(Br)cc1`, 44.8%.

As to `COC(=O)c1c(C)nc(OC)c(C#N)c1-c1ccc(F)cc1F`, the inhibition amounted to 21.5%.

As for `CCOC(=O)c1c(C)nc(OCC)c(C#N)c1-c1ccc(OC)cc1`, the inhibition is 65.9%.
